# Most compounds without a hit are left out; they make up all but 2.6% or so of the library.
# E-sel inducer: E-selectin induction on HUVECs. P16581. HUVEC E-selectin immunofluorescence imaging; normalized: neutral wells 0, TNF-alpha wells 100. activation, % at 7.58 µM. 260,000 compounds, 0.37% hits;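 active means mean E-selectin-positive cell signal at least 10% of the positive control, reached in at least 60% of replicates, without over 20% cell loss; inconclusive means no rule given, readout overlaps actives, possibly toxicity-flagged; inactive means the rest, including those meeting only one limit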
# Target sequence (P16581 whole entry, looked up): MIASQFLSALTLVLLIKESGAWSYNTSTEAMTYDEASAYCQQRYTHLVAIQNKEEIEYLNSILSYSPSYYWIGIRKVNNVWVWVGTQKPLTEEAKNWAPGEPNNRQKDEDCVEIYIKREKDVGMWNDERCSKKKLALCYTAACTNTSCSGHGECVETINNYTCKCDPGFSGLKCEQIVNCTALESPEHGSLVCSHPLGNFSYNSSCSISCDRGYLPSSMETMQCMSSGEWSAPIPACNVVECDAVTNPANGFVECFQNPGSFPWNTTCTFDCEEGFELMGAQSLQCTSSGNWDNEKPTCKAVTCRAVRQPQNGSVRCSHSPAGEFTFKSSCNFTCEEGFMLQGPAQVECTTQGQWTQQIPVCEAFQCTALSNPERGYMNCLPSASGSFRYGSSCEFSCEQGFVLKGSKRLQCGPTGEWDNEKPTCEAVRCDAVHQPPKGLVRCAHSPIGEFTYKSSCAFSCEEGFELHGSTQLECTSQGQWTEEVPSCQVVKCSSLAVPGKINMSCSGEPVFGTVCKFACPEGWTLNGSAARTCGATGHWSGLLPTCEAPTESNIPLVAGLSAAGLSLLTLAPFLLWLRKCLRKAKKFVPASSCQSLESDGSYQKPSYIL
#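 System: HUVEC / Compound: single concentration / Signal: immunofluorescence imaging / Read-out: percent E-selectin-positive cells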
# GSIS activator: primary screen for activators of insulin secretion dependent on glucose, INS-1E cells, GLuc reporter luminescence; INS-1E GLuc reporter insulin secretion, 2-3 h; activation, % at 16.6 µM; 370,000 compounds, 0.61% hits;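 active means lowest replicate activation of at least 40%, so every replicate reaches that level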;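 further: 0% = median of neutral control wells and 100% = median of IBMX positive control wells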
# ERAP1 HTS inh: blocks human ERAP1 aminopeptidase activity. recombinant ERAP1, Leu-AMC fluorescence, 60 min. Q9NZ08. 340,000 compounds, 0.15% hits. inhibition, % at 10.7 µM;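 active means mean replicate inhibition of at least 30%, or all replicates individually reaching that 30% level; inactive means mean below 30% and not every replicate reaching it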;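 further: 0% = neutral control wells and 100% = L-leucinethiol positive control wells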
# F508del corr: correctors of CFTR F508del function in bronchial epithelial cells; CFBE cells, YFP halide quenching; stimulated with forskolin plus potentiator P3; % fluorescence drop versus neutral controls; AID 720511; activity (quench increase), % at 7.58 µM; 350,000 compounds, 0.36% hits;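 active means mean added fluorescence quench of at least 8% versus neutral control, with both replicates also reaching 8%; inconclusive means only one of the mean or replicate conditions met; inactive means mean below 8% and not both replicates reaching 8%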;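 further: cells transiently co-express mutant CFTR-F508del with the halide-sensitive YFP; corrector assay measuring rescue of mutant channel to the surface after 24 h compound exposure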
# miR122 inh: blocks miR-122 activity in Huh7 sensor cells; 340,000 compounds, 0.3% hits; Huh7 miR-122 Renilla luciferase sensor, 48 h; neutral wells = 0, positive control = 100; activation (reporter increase), % at 12.5 µM;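 active means mean replicate activation score at least 90 and every replicate individually at or above 90; inconclusive means only one of the two criteria met; inactive means neither criterion met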;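 further: higher luciferase means less miR-122 activity so hits act as miR-122 inhibitors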
# DENV2 CPE: protects cells from dengue virus 2 cytopathic effect. DENV2-infected cells, cytopathic effect rescue, plate reader. CPE inhibition, % at 9.99 µM. 350,000 compounds, 1.7% hits. AID 651640; in the data active means CPE inhibition above about 20%, passing the limit was not always enough; inconclusive means no clear call, values can overlap the other calls; tested in BHK-21 cells;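 further: 0% = median of neutral control wells and 100% = median of positive control wells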
# * marks the source's active call; other numbers are inactive results; ? = inconclusive; . = no result shown; [ ] = another dose, or the depositor's remark.
SMILES,E-sel inducer,GSIS activator,ERAP1 HTS inh,F508del corr,miR122 inh,DENV2 CPE
CC(C)(C)NC(=O)c1cccc2c1-c1ccccc1C2=O,.,7,-4,10*,.,7
Cc1c(C(=O)Nc2cccc(F)c2)cnn1-c1ccccc1,.,-7,0,-2,-3,50*
CCN(CC)S(=O)(=O)c1ccc(NC(=O)C2CC(=O)N(c3ccc4c(c3)OCCO4)C2)cc1 (stereo unspecified),0,-25,-7,15*,.,3
COc1ccccc1CNC(=O)C[C@H]1CC[C@H](NC(=O)CC2CC2)[C@H](CO)O1,0,0,-1,0,.,6
CS(=O)(=O)N1[C@@H](C#N)[C@H](c2ccc(C#CC3CC3)cc2)[C@@H]1CO,1,14,2,3,.,-9
COc1ccc(S(=O)(=O)Nc2ccc3c(c2)CC(=O)N([C@H](C)CO)C[C@H](C)[C@@H](CN(C)Cc2ccc(C(=O)Nc4ccccc4N)cc2)O3)cc1,0,-5,4,-1,11[16.7 µM],2
O=C(Cc1ccccn1)N[C@@H]1CC[C@H](CCn2cc(-c3ccc(F)cc3)nn2)O[C@H]1CO,0,-4,2,2,.,-2
CCNC(=O)C[C@H]1CC[C@H]2[C@@H](COC[C@H](O)CN2C(=O)c2cccnc2)O1,0,13,-3,1,0[16.7 µM],94*
O=C(Nc1cc(F)ccc1F)N[C@H]1C=C[C@H](CC(=O)N2CCc3ccccc3C2)O[C@@H]1CO,0,4,0,-1,-2[16.7 µM],1
COC(=O)C1=C2CC[C@H](CO)NC(=O)N[C@H](Cc3ccccc3)C(=O)NCc3cn(nn3)C[C@H](Cc3ccccc3)NC(=O)c3oc(c(C(=O)OC)c3C(=O)OC)CC[C@H](CO)NC(=O)N[C@H](Cc3ccccc3)C(=O)NCc3cn(nn3)C[C@H](Cc3ccccc3)NC(=O)C(=C1C(=O)OC)O2,.,.,5,0,.,-4
C/C=C/c1ccc([C@H]2[C@@H](CO)N(CC3CC3)C23CN(S(C)(=O)=O)C3)cc1,0,-1,1,0,.,51*
C[C@@H]1CN([C@@H](C)CO)C(=O)c2cccc(NC(=O)CCCCCC(=O)Nc3ccccc3N)c2O[C@H]1CN(C)C(=O)Nc1ccc(F)cc1,-3,4,5,-4,.,49*
OCC1OC(n2cnc3c(NCc4ccccc4O)ncnc32)C(O)C1O (stereo unspecified),0,-20,-8,-1,572*,-3
CC12CCC(=O)N1C(C(=O)Nc1cc(Cl)ccc1N1CCOCC1)CS2 (stereo unspecified),135*,0,3,-1,0,-8
C[C@@H]1CN([C@H](C)CO)S(=O)(=O)c2ccc(/C=C/c3ccccc3)cc2O[C@H]1CN(C)C,0,7,1,-4,-3[16.7 µM],20
CC(C)[C@@H]1COCn2nncc2CC[C@H](Cc2ccccc2)C(=O)N1,0,2,0,.,.,3
CCCNC(=O)C[C@@H]1CC[C@@H]2[C@H](COC[C@H](O)CN2C(=O)Nc2ccccc2OC)O1,0,7,-4,-1,-1[16.7 µM],3
COc1cc(N)c(Cl)cc1C(=O)OCC(=O)NCc1cccs1,73*,10,0,3,11,13
CCOC(=O)c1csc(-c2ccc(OC)c(OC)c2)n1,.,50*,-2,6,.,-6
O=C(CNC(=O)N1CC(=O)Nc2ccccc21)NCc1ccc(F)cc1,4,-6,-5,-2,0,113*
COc1ccc(S(=O)(=O)NCCc2ccccc2)cc1,.,1,.,.,63,.
CC(OC(=O)c1ccc(C(C)(C)C)cc1)C(=O)NC1CCCCC1C (stereo unspecified),.,-10,3,3,1,-6
N#C[C@H]1[C@@H](c2ccc(-c3ccccc3F)cc2)[C@@H](CO)N1C(=O)C1CC1,0,4,-1,1,.,-5
CO[C@H]1CN(C)C(=O)c2ccc(NC(=O)c3ccccc3)cc2OC[C@H](C)N(C(=O)CN(C)C)C[C@@H]1C,.,16,.,.,.,.
COc1ccc2c3c([nH]c2c1)[C@H](CO)N(Cc1ccccc1OC)CC31CN(C)C1,2,-6,53*,1,.,-4
SMILES,E-sel inducer,GSIS activator,ERAP1 HTS inh,F508del corr,miR122 inh,DENV2 CPE
C[C@@H]1CN([C@@H](C)CO)S(=O)(=O)c2ccc(C#Cc3ccccc3)cc2O[C@@H]1CN(C)CC1CC1,131*,-23,-3,2,1[16.7 µM],12
O=C1CSC(c2ccccn2)N1c1ccc(Br)cc1 (stereo unspecified),.,43*,0,3,.,1
N#Cc1ccc(-c2ccc([C@H]3[C@H]4CN(C(=O)C5CCCC5)CC(=O)N4[C@H]3CO)cc2)cc1,0,-19,0,0,.,-3
C[C@H]1CN([C@@H](C)CO)C(=O)Cc2cc(NS(=O)(=O)c3ccccc3)ccc2O[C@H]1CN(C)Cc1ccc(-c2ccccc2)cc1,0,5,-3,-3,2[16.7 µM],?
C(=NNc1ccc2ccccc2n1)c1ccccn1,0,.,-1,8.2*,26,-3
COCCOc1ccc(C(F)(F)F)cc1NC(=O)c1ccccc1F,.,50*,.,.,.,.
O=C(Nc1cccc(Cl)c1)N[C@@H]1CC[C@@H](CCNC(=O)C2CCCC2)O[C@H]1CO,0,-17,3,-2,-4[16.7 µM],-9
CC(=O)N(C)C[C@@H]1Oc2ncc(C#C[C@@H](C)O)cc2C(=O)N([C@H](C)CO)C[C@H]1C,0,7,-5,-2,11[16.7 µM],17
CCOC(=O)C(=O)Nc1ccc(S(=O)(=O)Nc2ncccn2)cc1,.,16,.,.,4,.

# Screening results as filed in PubChem BioAssay.
